Measured values published in ChEMBL document CHEMBL1138476 (J Med Chem, 2009).
Converted amounts (≈) assume the structure as drawn.

Tests used:
Rattus norvegicus [1] = assay: Effect on acute renal function in rat assessed as change in urine pH per 100 gm body weight at 30 mg/kg, po (RVb= 7.74+/-0.07 mg/dl); type: functional
Canis familiaris [2] = assay: Effect on respiratory function in spontaneously breathing mongrel dog assessed as change in intrapleural pressure at 5 mg/kg after intravenous infusion for 30 mins (RVb= -90.8+/-103 %); type: functional, Canis lupus familiaris
Canis familiaris [3] = assay: Effect on respiratory function in spontaneously breathing mongrel dog assessed as change in airway resistance at 5 mg/kg after intravenous infusion for 6 mins (RVb= 3.9+/-4.7 %); type: functional, Canis lupus familiaris
Canis familiaris [4] = assay: Effect on respiratory function in spontaneously breathing mongrel dog assessed as change in respiration rate at 5 mg/kg after intravenous infusion for 6 mins (RVb= -8.3+/-8.3 %); type: functional, Canis lupus familiaris
Rattus norvegicus [5] = assay: Effect on acute renal function in rat assessed as change in urine sodium level per 100 gm body weight at 30 mg/kg, po (RVb= 49.9+/-3.1 mg/dl); type: functional
[6] = Volume of distribution at steady state in chimpanzee at 0.5 mg/kg, iv; type: ADME, organism-based, Pan troglodytes; parameters: dose 0.5 mg/kg, route intravenous; details: in vivo, read-out: Vdss
Procedure, shortened: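 Single chimpanzee given 0.5 mg/kg iv over 10 min (0.2 mL/kg) in 10% DMAC, 70% propylene glycol and deionized water. EDTA blood taken predose, at 6, 15 and 30 min, and at 2 to 96 h.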

Canis familiaris [7] = assay: Effect on respiratory function in spontaneously breathing mongrel dog assessed as change in pulmonary compliance at 5 mg/kg after intravenous infusion for 6 mins (RVb= 6.0+/-4.2 %); type: functional, Canis lupus familiaris
[8] = molecular target: T1, Corticotropin-releasing factor receptor 1 (Rattus norvegicus, UniProt P35353); assay: Displacement of [125I]Tyro-rat/human CRF from CRF1 receptor in rat cortical membrane by gamma counting; type: cell membranes
T1 sequence (P35353 whole entry): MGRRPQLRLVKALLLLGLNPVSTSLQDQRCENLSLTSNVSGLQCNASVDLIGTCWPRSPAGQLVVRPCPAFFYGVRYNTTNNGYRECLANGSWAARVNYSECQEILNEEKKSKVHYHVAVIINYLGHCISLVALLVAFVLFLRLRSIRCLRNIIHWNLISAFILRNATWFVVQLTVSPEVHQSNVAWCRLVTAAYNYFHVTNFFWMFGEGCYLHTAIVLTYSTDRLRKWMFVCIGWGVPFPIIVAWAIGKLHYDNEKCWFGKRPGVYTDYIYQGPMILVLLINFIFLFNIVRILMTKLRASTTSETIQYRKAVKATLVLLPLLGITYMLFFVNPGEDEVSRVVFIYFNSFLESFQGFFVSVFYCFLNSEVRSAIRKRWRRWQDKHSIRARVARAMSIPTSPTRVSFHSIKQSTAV
Procedure, shortened: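 Binding to CRF receptors in rat cortical homogenate.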

[9] = Plasma concentration in dog at 3 mg/kg after […]; type: ADME, organism-based, Canis lupus familiaris; parameters: dose 3 mg/kg, route intravenous; details: iv
Canis familiaris [10] = assay: Effect on respiratory function in spontaneously breathing mongrel dog assessed as change in tidal volume at 5 mg/kg after intravenous infusion for 6 mins (RVb= 5.8+/-3.8 %); type: functional, Canis lupus familiaris
[11] = Solubility in acetone; type: physicochemical
Canis familiaris [12] = assay: Effect on respiratory function in spontaneously breathing mongrel dog assessed as change in peak expiratory flow at 5 mg/kg after intravenous infusion for 30 mins (RVb= -3.3+/-6.4 %); type: functional, Canis lupus familiaris
Canis familiaris [13] = assay: Cardiovascular activity in mechanically ventilated mongrel dog at assessed as increase in contractility at 3 mg/kg to 5 mg/kg, iv by dose escalation study
[14] = Oral bioavailability in rat at 5 mg/kg; type: ADME, organism-based; details: in vivo
Procedure, shortened: (§1)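 Rats (n = 3) were dosed at 1 mg/kg iv in 10% DMAC, 70% propylene glycol and deionized water, and at 5 mg/kg po in 0.5% methylcellulose.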

[15] = Elimination half life in rat at 1 mg/kg, iv and 5 mg/kg, po; type: ADME, organism-based; details: in vivo, read-out: beta t1/2 (converted); procedure, shortened: as §1
Canis familiaris [16] = assay: Effect on respiratory function in spontaneously breathing mongrel dog assessed as change in tidal volume at 5 mg/kg after intravenous infusion for 30 mins (RVb= 6.1+/-5.6 %); type: functional, Canis lupus familiaris
[17] = Tmax in rat at 5 mg/kg, po; type: ADME, organism-based; parameters: dose 5 mg/kg, route oral; details: in vivo
Procedure, shortened: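 Rats (n = 3) dosed iv at 1 mg/kg in 10% DMAC, 70% propylene glycol and deionized water, and orally at 5 mg/kg in 0.5% methylcellulose.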

Canis familiaris [18] = assay: Effect on respiratory function in spontaneously breathing mongrel dog assessed as change in pulmonary compliance at 5 mg/kg after intravenous infusion for 60 mins (RVb= -4.8+/-[…]); type: functional, Canis lupus familiaris
Canis familiaris [19] = assay: Effect on respiratory function in spontaneously breathing mongrel dog assessed as change in heart rate at 5 mg/kg after intravenous infusion for 6 mins (RVb= -0.4+/-0.7 %); type: functional, Canis lupus familiaris
Rattus norvegicus [20] = assay: Toxicity in rat assessed as total distance traveled at 30 mg/kg, po after 1 hr by spontaneous locomotor test; type: functional
Procedure, shortened: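 Rat spontaneous locomotor activity test with oral dosing in 0.25% Methocel 1 h before testing, at doses up to 100 mg/kg. Values are mean ± SEM, with N rats per group, compared with the vehicle (zero-dose) group.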

Substance-K receptor = molecular target: T2, Substance-K receptor (Homo sapiens, UniProt P21452); assay: Binding affinity to human neurokinin 2 receptor
T2 sequence (P21452 whole entry): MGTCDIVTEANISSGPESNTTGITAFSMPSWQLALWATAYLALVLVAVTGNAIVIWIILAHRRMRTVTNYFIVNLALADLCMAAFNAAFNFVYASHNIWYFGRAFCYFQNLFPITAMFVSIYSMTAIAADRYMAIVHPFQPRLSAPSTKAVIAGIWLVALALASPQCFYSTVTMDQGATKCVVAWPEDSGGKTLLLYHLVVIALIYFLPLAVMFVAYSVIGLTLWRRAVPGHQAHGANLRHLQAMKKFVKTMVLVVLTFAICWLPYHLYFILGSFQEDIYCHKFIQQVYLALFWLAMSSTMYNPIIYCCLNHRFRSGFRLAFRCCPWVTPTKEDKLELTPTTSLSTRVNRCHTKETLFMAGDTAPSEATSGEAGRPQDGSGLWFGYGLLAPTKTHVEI
Procedure, shortened: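 Human neurokinin 2 receptor binding, contracted out as part of a broad screen.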

Rattus norvegicus [21] = assay: Anxiolytic activity in rat assessed as decrease in latency to exit dark chamber at 10 mg/kg, po by defensive withdrawal test relative to untreated control; type: functional; parameters: scale not given: the % may be the effect or the level left
Procedure, shortened: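 Rat defensive withdrawal: latency to leave the dark chamber and explore the open field, maximum 900 s. Dosed orally in 0.25% Methocel 60 min before testing; n = 8 per dose, mean ± SEM. Analysed by Kruskal–Wallis followed by Mann–Whitney U against vehicle.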

Canis familiaris [22] = assay: Effect on respiratory function in spontaneously breathing mongrel dog assessed as change in minute volume at 5 mg/kg after intravenous infusion for 15 mins (RVb= -4.7+/-3.4 %); type: functional, Canis lupus familiaris
Canis familiaris [23] = assay: Effect on respiratory function in spontaneously breathing mongrel dog assessed as change in respiration rate at 5 mg/kg after intravenous infusion for 30 mins (RVb= -4.5+/-8.2 %); type: functional, Canis lupus familiaris
[24] = molecular target: T1, Corticotropin-releasing factor receptor 1; assay: Antagonist activity at CRF1 receptor in rat pituitary cells assessed as inhibition of CRF-mediated ACTH production; type: functional, cell-based, Pituitary gland cell

Compound `CC[C@@H](C)Nc1nc(C)nc2c(-c3ccc(OC)nc3C)c(C)nn12` [PEXACERFONT] has an Activity (Rattus norvegicus [1]) of 7.74, an Activity (Canis familiaris [2]) of 8.6% and an Activity (Canis familiaris [3]) of 15.3%. For the same compound, the Activity (Canis familiaris [4]) was 37.5%, the Activity (Rattus norvegicus [5]) was 58.4 mg/dL and the Vd [6] was 4.2 L/kg. The Activity (Canis familiaris [7]) was -2.5%, the IC50 [8] was 6.1 nM and the concentration at 0.5 h [9] was 1290 nM. For the same compound, the Activity (Canis familiaris [10]) was -3.5%, the solubility [11] was 460 mg/mL (≈ 1350 mM) and the Activity (Canis familiaris [12]) was -10.7%. For the same compound, the Activity (Canis familiaris [13]) was 200 mmHg/s, the bioavailability [14] was 40% and the half-life [15] was 810 min. It also gave an Activity (Canis familiaris [16]) of -15.2%, a Tmax [17] of 45 min and an Activity (Canis familiaris [18]) of 33.8%. For the same compound, the Activity (Canis familiaris [19]) was -0.3%, the Activity (Rattus norvegicus [20]) was 4846 cm and the IC50 (Substance-K receptor) was 4.9 µM. For the same compound, the Activity (Rattus norvegicus [21]) was 65%, the Activity (Canis familiaris [22]) was 0.6% and the Activity (Canis familiaris [23]) was -32.5%. It also gave an IC50 [24] of 129 nM.
